Measured values from ChEMBL document CHEMBL4689842, “EUbOPEN Chemogenomics Library wave 1” (2021).
Values joined by “and” are separate entries in the source; they are usually repeats but may differ in a detail not shown here. Identical values can stand only once.

Test system: U2OS
Assay: Multiplex assay against U2OS
Type: toxicity, cell-based
Settings: human, 10 µM, compound concentration 10 uM
In short: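 Hoechst33342, BioTracker Green Microtubule Cytoskeleton Dye, MitoTracker Red and Annexin V Alexa Fluor 680 were added to live cells at seeding, and imaging on a CQ1 microscope at 37°C and 5% CO2 followed compound addition. Gating by CellPathfinder machine learning separated cells into Hoechst high-intensity objects or normal cells, then normal cells into healthy, pyknosed or fragmented nuclei, then pyknosed cells into mitotic or apoptotic. Per cents of healthy-nucleus cells are reported for the tubulin, mitochondrial-mass and membrane-permeability phenotypes.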

Structure (SMILES): CCn1c(=O)c(-c2ccc(Cl)cc2Cl)cc2cnc(Nc3ccc(N4CCNCC4)c(F)c3)nc21
- Population Apoptotic (%) (12 h, replicate 1): 97% and 89% and 38%
- Population Normal (%) (12 h, replicate 1): 31% and 45% and 92%
- Total Cell Count (12 h, replicate 1): 204 and 465 and 202
- Population Apoptotic (%) (12 h, replicate 2): 100% and 88% and 46%
- Population Fragmented Nuclei (%) (12 h, replicate 2): 44% and 21% and 19%
- Population Membrane Permeable-Phenotype (%) (12 h, replicate 2): 71% and 78%
- Population Normal (%) (12 h, replicate 2): 50% and 40% and 80%
- Total Cell Count (12 h, replicate 2): 206 and 130 and 83
- Population Apoptotic (%) (24 h, replicate 1): 87% and 91% and 60%
- Population Fragmented Nuclei (%) (24 h, replicate 1): 22% and 8%
- Population Normal (%) (24 h, replicate 1): 40% and 34% and 89%
- Population Pyknosed Nuclei (%) (24 h, replicate 1): 50% and 40% and 25%
- Total Cell Count (24 h, replicate 1): 436 and 206 and 232
- Population Apoptotic (%) (24 h, replicate 2): 100% and 53%
- Population Fragmented Nuclei (%) (24 h, replicate 2): 41% and 39%
- Population Healthy Nuclei (%) (24 h, replicate 2): 31% and 45% and 50%
- Population Pyknosed Nuclei (%) (24 h, replicate 2): 26% and 15% and 27%
- Population Tubulin-Different-Phenotype (%) (24 h, replicate 2): 84% and 86% and 29%
- Total Cell Count (24 h, replicate 2): 225 and 118 and 97
- Population Apoptotic (%) (48 h, replicate 1): 90%
- Population Fragmented Nuclei (%) (48 h, replicate 1): 48%
- Population Healthy Nuclei (%) (48 h, replicate 1): 10%
- Population Hoechst High Intensity Objects (%) (48 h, replicate 1): 59%
- Population Membrane Permeable-Phenotype (%) (48 h, replicate 1): 75%
- Population Mitochondria Different-Phenotype (%) (48 h, replicate 1): 62%
- Population Mitotic Cells (%) (48 h, replicate 1): 9%
- Population Normal (%) (48 h, replicate 1): 40%
- Population Pyknosed Nuclei (%) (48 h, replicate 1): 41%
- Population Tubulin-Different-Phenotype (%) (48 h, replicate 1): 75%
- Total Cell Count (48 h, replicate 1): 620
- Population Apoptotic (%) (48 h, replicate 2): 100%
- Population Fragmented Nuclei (%) (48 h, replicate 2): 43%
- Population Healthy Nuclei (%) (48 h, replicate 2): 26%
- Population Hoechst High Intensity Objects (%) (48 h, replicate 2): 56%
- Population Membrane Permeable-Phenotype (%) (48 h, replicate 2): 100%
- Population Mitochondria Different-Phenotype (%) (48 h, replicate 2): 91%
- Population Mitotic Cells (%) (48 h, replicate 2): 0%
- Population Normal (%) (48 h, replicate 2): 43%
- Population Pyknosed Nuclei (%) (48 h, replicate 2): 30%
- Population Tubulin-Different-Phenotype (%) (48 h, replicate 2): 91%
- Total Cell Count (48 h, replicate 2): 227
